# Bioassay records deposited in PubChem BioAssay by SRMLSC.
# The entries come from a sample that favours hits as a whole.
# HCT116 PTEN-null: PTEN-deleted cell growth suppression; 140,000 compounds, 1.2% hits; HCT116 PTEN-null viability, CellTiter-Glo, 60 h; hits give low values; AID 827; viability, % at 10 µM;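 active means viability at or below a set limit, 4 SD under the median of all tested compounds, cut at about 3.7% in these data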;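 further: PTEN knockout HCT116 line with beta catenin targeted HCT116 as companion control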
# HUVEC inhibit: human endothelial cell proliferation inhibition; HUVEC proliferation, CellTiter-Glo luminescence, 72 h; hits give low values; viability, % at 10 µM (by protocol); 86,000 compounds, 1.1% hits; AID 648;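 active means viability at or below 30%; inactive means viability above 30%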;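 further: 100% = median luminescence of DMSO-only cell control wells on each plate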
# Lung fibro prol: blocks proliferation of human lung fibroblasts. LL 47 human lung fibroblast viability, ATP luminescence; hits give low values. viability, % at 10 µM. 85,000 compounds, 1.1% hits. AID 719;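 active means viability at or below 50% in the single dose screen; inactive means viability above 50%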;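 further: compound exposure lasted 72 h before the ATP readout; 100% = median luminescence of untreated cell-only wells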
#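 Signal: luminescent ATP detection, CellTiter-Glo; assay system: LL 47 human lung fibroblasts; input: 1,150 cells/well; incubation: overnight cell rest, 72 h compound treatment at 37 °C; measure: % viability versus median cells-only luminescence; medium: IMEM growth medium with 15% fetal bovine serum; dosing: compound addition at 0.1% DMSO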
# H69AR growth 86K: blocks growth of human H69AR lung tumor cells. H69AR lung tumor viability, ATP luminescence, 72 h; hits give low values. viability, % at 10 µM. 85,000 compounds, 6% hits;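 active means viability at or below 40%; inactive means viability above 40%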;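 further: multidrug resistant small cell line overexpressing MRP-1 efflux transporter; 100% = mean luminescence of untreated control wells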
# bCat KO growth: beta-catenin-lacking colon tumor cell growth suppression | HCT116 beta-catenin knockout viability, CellTiter-Glo, 60 h; hits give low values | 140,000 compounds, 1.5% hits | viability, % at 10 µM | AID 818;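 active means viability at or under a set limit, the compound median less 4 SD, cut at about 6% in these data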;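 further: 0% = Hyamine 1622 control at 20 µM and 100% = untreated cell control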
# * marks the source's active call; other numbers are inactive results; . = no result shown; ! = not confirmed by another sample.
SMILES,HCT116 PTEN-null,HUVEC inhibit,Lung fibro prol,H69AR growth 86K,bCat KO growth
CCCCN(C)S(=O)(=O)c1cc(Br)cc2c1N(C(=O)C1CC1)CC2,42,77,92,31*,25
CCOC(=O)C(C(=O)Nc1ccccc1)C1CCCCC1 (configuration not stated),75,85,83,91,72
CCOc1ccc(S(=O)(=O)N2CCN(c3ccccc3)CC2)c2cccnc12,85,104,92,54,86
COc1cccc(C(=O)Nc2nnc(-c3ccc(F)cc3)o2)c1,.,56,91,37*,.
COc1ccc(/C=C/c2nc3cc(-c4ccccc4)ccc3o2)cc1O,30,.,.,.,54
CCN1/C(=C/c2ccc3cc(C)ccc3[n+]2CC)Sc2ccccc21,1.3*,.,.,.,1.2*
C#CCSc1nc(-c2cccs2)ccc1C#N,88,57,82,43,95
CC(=O)N1CC[n+]2c(-c3ccc(Cl)cc3Cl)csc21,96,.,.,.,86
Cc1cc(C)n(Cc2ccc(NC(=O)c3c([N+](=O)[O-])c(C)nn3C)cc2)n1,105,.,.,.,104
Cc1ccc(C(=O)CC2(O)C(=O)N(Cc3ccc4c(c3)OCO4)c3ccccc32)cc1 (configuration not stated),25,97,99,44,31
CC1(C)Cc2c(sc3nc(-c4cccs4)n(N)c(=O)c23)CO1,39,84,83,35*,38
Nc1c(C(=O)Nc2cccc(Cl)c2Cl)sc2nc(-c3cccnc3)ccc12,1.3*,.,.,.,1.5*
O=c1oc(-c2ccccc2F)nc2c1cnn2-c1ccccc1,97,5.9*,82,54,82
CC1CCN(c2nc3ccc(C(=O)N4CCN(Cc5ccc6c(c5)OCO6)CC4)cc3s2)CC1,43,80,96,72,32
O=[N+]([O-])/C=C/c1cn(Cc2ccc(Cl)cc2)c2ccccc12,1.9*,.,.,.,10
COc1ccc(C(=O)N2CCN(S(=O)(=O)c3ccccc3)CC2)c(OC)c1,103,100,104,98,89
COc1cc2cc3c(N)c(C(=O)Nc4sc(C)c(C)c4C#N)sc3nc2cc1OC,90,.,.,.,92
CCOc1ccc(N2C(=O)C3C(c4ccccc4F)NN(C(=O)c4ccc(C)cc4)C3C2=O)cc1 (configuration not stated),103,.,.,.,103
N#CC1=C(C2CC2)CC(c2ccccc2)C(C#N)=C1N (configuration not stated),72,71,81,39*,71
O=c1[nH]c(CSc2nc3ccccc3o2)nc2c1cnn2-c1ccccc1,88,77,104,18*,92
Cc1cccc(NC(=O)C2(c3cccs3)CCOCC2)n1,92,.,.,.,86
OC(CNC1CCCCC1)COCCOc1ccc(Br)cc1 (configuration not stated),72,.,.,.,76
CCCCCCC(=O)NNC(=O)CC(=O)Nc1ccccc1C(=O)O,96,.,.,.,98
CCn1cc(C(=O)NCc2ccc3c(c2)OCO3)c(=O)c2cc(S(=O)(=O)N3CCOCC3)ccc21,85,87,90,57,90
COc1ccc(S(=O)(=O)NNC(=O)c2csc(-n3nc(C)cc3C(F)(F)F)n2)cc1,92,93,97,70,95
SMILES,HCT116 PTEN-null,HUVEC inhibit,Lung fibro prol,H69AR growth 86K,bCat KO growth
Cc1ccc(NC(=O)CSc2nc3ccccc3c(=O)n2CCCN2CCCCC2)cc1C,2.1*,13*,3.0*,2.2*,1.9*
COC(=O)[C@@]1(Cc2ccccc2)[C@@H]2C(=CC(=O)[C@H]2CC(=O)C(=O)N(C)C)CN1C(=O)c1ccccc1,1.7*,.,.,.,2.4*
CSc1nc(N2CCOCC2)c2ccccc2n1,92,97,96,81,86
Cc1ccnc(NC(=O)CN(C)S(=O)(=O)c2cccc3nsnc23)c1,107,94,98,75,99
Cc1ccn(C(=O)c2cc3c(C)nn(-c4ccccc4)c3s2)n1,81,53,110,81,82
O=C(Nc1nc(-c2ccc(Cl)cc2)cs1)NC1CCCCC1,17,.,.,.,22
CCOC(=O)c1sc(NC(=O)CSc2nnnn2-c2ccc(C)c(C)c2)nc1C,95,18*,97,82,102
CCn1c(=O)c(=O)[nH]c2cc(C(=O)NC3CC3)ccc21,102,.,.,.,97
C=CCn1c(SCC(=O)N2CCc3ccccc3C2)nc2sc(C)c(C)c2c1=O,67,.,.,.,78
Cn1c(=O)[nH]c(=O)c2c1nc(SCC(=O)Nc1ccccc1)n2Cc1ccccc1,93,85,95,87,86
CCOc1nc(-c2ccc(Cl)cc2)nc2ccccc12,82,.,.,.,79
C=CCNC(=O)CSc1nc2cc(C(=O)OCC)ccc2n1CC,84,80,91,26*,84
COc1ccc(C(c2nnnn2C(C)(C)C)N2CCN(c3nc4ccccc4s3)CC2)cc1 (configuration not stated),72,96,100,83,77
COC(=O)C(NC(C)=O)(Nc1nc(C)cs1)C(F)(F)F (configuration not stated),112,90,95,96,118
COc1ccc(CN(C(=O)CSc2nnc(-c3ccccc3C)o2)c2ccc(F)cc2)cc1,79,128,102,0.4*,78
Cc1ccc(-c2nnn(CC(=O)N(Cc3cccs3)C(C(=O)NC3CCCCC3)c3ccco3)n2)o1 (configuration not stated),96,77,107,19*,95
O=C(c1ccco1)N1CCN(c2ncnc3scc(-c4cccs4)c23)CC1,77,69,88,43,67
CCOC(=O)c1c(C)[nH]c(C)c1C(=O)COC(=O)c1ccc(Cl)c(S(=O)(=O)NCc2ccccc2)c1,26,.,.,.,27
Cn1c(=O)c2c(nc(NCc3ccc4c(c3)OCO4)n2Cc2ccccc2)n(C)c1=O,62,89,97,29*,65
Cc1ccc2[nH]c(=O)c(CN(Cc3ccc4c(c3)OCO4)Cc3nnnn3C3CCCC3)cc2c1,43,65,87,11*,64
COc1ccc(NC(=O)Cn2ncc(Cl)c(Cl)c2=O)cc1S(=O)(=O)N1CCOCC1,0.6*,.,.,.,0.9*
O=C(Oc1ccc(Cl)c2cccnc12)N1CCOCC1,83,.,.,.,88
COc1ccccc1OCC(=O)Sc1ccc(C)cc1,90,68,105,64,103
